Data set [1] relates to Plasma. Briefly: Retention time in Sprague-Dawley rat plasma treated with 56.6 mg/kg, ip VU0409106 single dose. Also noted: dose 56.6 mg/kg, route intraperitoneal. It counts as ADME, organism-based. The conditions noted are these: in vivo. The method, boiled down:
(§1)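 Male Sprague-Dawley rats given a single intraperitoneal dose of 56.6 mg/kg. Plasma extracted with 2 volumes acetonitrile and centrifuged; metabolites profiled by LC-MS/MS.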

Data set [2] is described as follows: Drug level in Sprague-Dawley rat hepatic S9 fraction treated with 25 uM VU0409106 by LC-UV-MS analysis. Type of data set: ADME, tissue-based, Liver. The method, boiled down:
(§2)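 Hepatic S9 (5 mg/ml) in 0.1 M potassium phosphate pH 7.4 with 3 mM MgCl2 and 25 µM substrate, 37°C, 1 h under ambient oxygen; NADPH (2 mM) added in select runs. Reactions started by adding substrate. Protein precipitated with 2 volumes MeCN and the supernatant dried under nitrogen, reconstituted in 85:15 10 mM ammonium formate (pH 4.1)-MeCN, then analysed by LC-MS.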

Data set [3] is described as follows: Drug level in cynomolgus monkey hepatic S9 fraction treated with 25 uM VU0409106 by LC-UV-MS analysis. It counts as ADME, tissue-based, Macaca fascicularis, Liver. The method, boiled down: as §2
Data set [4] can be described thus: Drug level in human hepatic S9 fraction treated with 25 uM VU0409106 by LC-UV-MS analysis. Type of data set: ADME, tissue-based, Liver. The method, boiled down:
as §2

The subject of a further data set is Hepatocyte. Put plainly: Drug level in Sprague-Dawley rat cryopreserved hepatocytes treated with 25 uM VU0409106 by LC-UV-MS analysis. It counts as ADME, cell-based.
Data set [5] in a line: Drug level in beagle dog hepatic S9 fraction treated with 25 uM VU0409106 by LC-MS/MS analysis. Type of data set: ADME, tissue-based, Canis lupus familiaris, Liver. The method, boiled down:
as §2

Data set [6] can be described thus: Drug level in Sprague-Dawley rat hepatic S9 fraction treated with 25 uM VU0409106 by LC-MS/MS analysis in presence of 100 uM hydralazine aldehyde oxidase inhibitor. It counts as ADME, tissue-based, Liver. The method, boiled down: as §2
Data set [7] in a line: Drug level in Sprague-Dawley rat hepatic S9 fraction treated with 25 uM VU0409106 by LC-MS/MS analysis in presence of 100 uM allopurinol xanthine oxidase inhibitor. Type of data set: ADME, tissue-based, Liver. The method, boiled down:
as §2

The nature of data set [8]: Drug level in human hepatic S9 fraction treated with 25 uM VU0409106 by LC-MS/MS analysis in presence of 100 uM raloxifene aldehyde oxidase inhibitor. Type of data set: ADME, tissue-based, Liver. The method in brief: as §2
Data set [9] can be described thus: Drug level in human hepatic S9 fraction treated with 25 uM VU0409106 by LC-MS/MS analysis in presence of 100 uM hydralazine aldehyde oxidase inhibitor. Type of data set: ADME, tissue-based, Liver. The method, boiled down: as §2
For data set [10], the system named is Plasma. Briefly: Drug level in Sprague-Dawley rat plasma treated with 56.6 mg/kg, ip VU0409106 single dose by LC-MS/MS analysis. Type of data set: ADME, organism-based. The conditions noted are these: in vivo. Set-up: dose 56.6 mg/kg, route intraperitoneal. The method in brief: as §1
Data set [11] is described as follows: Drug level in Sprague-Dawley rat hepatic S9 fraction treated with 3-fluoro-N-(4-methylthiazol-2-yl)-5-(6-oxo-1,6-dihydropyrimidin-5-yloxy)benzamide by LC-MS/MS analysis in presence of 100 uM allopurinol xanthine oxidase inhibitor. It counts as ADME, tissue-based, Liver.

On to `Cc1csc(NC(=O)c2cc(F)cc(Oc3cnc[nH]c3=O)c2)n1`, for which the Retention_time with Plasma [1] is recorded as 12.55 min. Also, the Drug metabolism result in data set [2] is given as “metabolite_detected”; in [3] it was “metabolite_detected”; in data set [4] it was “metabolite_detected”; in the data set with Hepatocyte, “metabolite_detected”; in data set [5], “metabolite_not_detected”; in data set [6], “metabolite_not_detected”. Besides, the Drug metabolism entry is “metabolite_detected” in data set [7], “metabolite_not_detected” in data set [8], “metabolite_not_detected” in data set [9] and “metabolite_detected” in the data set on Plasma [10].

Consider `Cc1csc(NC(=O)c2cc(F)cc(Oc3c[nH]c(=O)[nH]c3=O)c2)n1`, for which the Retention_time in the data set on Plasma [1] was 12.3 min. Besides, the Drug metabolism entry in data set [2] is listed as “metabolite_detected”; in data set [3], “metabolite_detected”; in data set [4], “metabolite_detected”; with Hepatocyte it was “metabolite_detected”; in data set [7], “metabolite_not_detected”; in data set [11], “metabolite_not_detected”. Besides, the Drug metabolism result in the data set on Plasma [10] was “metabolite_detected”.

The record behind these values is ChEMBL document CHEMBL3526046, “The role of aldehyde oxidase and xanthine oxidase in the biotransformation of a novel negative allosteric modulator of metabotropic glutamate receptor subtype 5” (Drug Metab Dispos, 2012).
